Experimental data as given in ChEMBL document CHEMBL3585302, “Synthesis and antibacterial activities of cadiolides A, B and C and analogues” (Bioorg Med Chem, 2015).
Active and inactive are the calls of the source. The calls are words filed in the database; no cut-off is given here.

Key:
Bacillus subtilis [1] = experiment: Antibacterial activity against Bacillus subtilis CECT 35 assessed as inhibition of microbial growth incubated for 18 hrs by 2-fold microtiter broth dilution method; assay type: functional, organism-based; conditions: CECT 35, 18 h
Method in brief: (§1)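 Compounds in DMSO, ten 2-fold serial dilutions (125 down to 0.24 µg/mL tested). Bacteria at OD620 = 0.001 in Nutrient Broth mixed 1:1 with dilutions. Incubated overnight (18 h) at 28°C or 37°C according to strain. Growth read turbidimetrically at OD620. MIC is the lowest concentration giving complete growth inhibition. Triplicate runs. Tetracycline as reference.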

Enterococcus faecalis [2] = experiment: Antibacterial activity against Enterococcus faecalis CECT 481 assessed as inhibition of microbial growth incubated for 18 hrs by 2-fold microtiter broth dilution method; assay type: functional, organism-based; conditions: CECT 481, 18 h; method in brief: as §1
Bacillus cereus [3] = experiment: Antibacterial activity against Bacillus cereus CECT 148 assessed as inhibition of microbial growth incubated for 18 hrs by 2-fold microtiter broth dilution method; assay type: functional, organism-based; conditions: CECT 148, 18 h; method in brief: as §1
Staphylococcus aureus [4] = experiment: Antibacterial activity against Staphylococcus aureus CECT 86 assessed as inhibition of microbial growth incubated for 18 hrs by 2-fold microtiter broth dilution method; assay type: functional, organism-based; conditions: CECT 86, 18 h; method in brief: as §1
Escherichia coli [5] = experiment: Antibacterial activity against Escherichia coli CECT 100 assessed as inhibition of microbial growth incubated for 18 hrs by 2-fold microtiter broth dilution method; assay type: functional, organism-based; conditions: CECT 100, 18 h; method in brief: as §1
Salmonella typhi [6] = experiment: Antibacterial activity against Salmonella typhi CECT 409 assessed as inhibition of microbial growth incubated for 18 hrs by 2-fold microtiter broth dilution method; assay type: functional, organism-based, Salmonella enterica subsp. enterica serovar Typhi; conditions: Salmonella enterica, CECT 409, 18 h
Method in brief: (§2)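 Compounds in DMSO, ten 2-fold serial dilutions (125 down to 0.24 µg/mL), mixed 1:1 with bacteria in Nutrient Broth at OD620 = 0.001. Incubated overnight (18 h) at 28 or 37 °C depending on strain. Growth read turbidimetrically at OD620; MIC is the lowest concentration completely inhibiting growth, per CLSI. Triplicate runs; tetracycline reference.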

Escherichia coli [7] = experiment: Antibacterial activity against Escherichia coli CECT 405 assessed as inhibition of microbial growth incubated for 18 hrs by 2-fold microtiter broth dilution method; assay type: functional, organism-based; conditions: CECT 405, 18 h; method in brief: as §1
[8] = tested on: Pectobacterium carotovorum; experiment: Antibacterial activity against Erwinia carotovora CECT 225 assessed as inhibition of microbial growth incubated for 18 hrs by 2-fold microtiter broth dilution method; assay type: functional, organism-based; conditions: CECT 225, 18 h; method in brief: as §1
[9] = tested on: Pectobacterium carotovorum; experiment: Antibacterial activity against Erwinia carotovora CECT 225 assessed as inhibition of microbial growth at 125 ug/ml incubated for 18 hrs by 2-fold microtiter broth dilution method; assay type: functional, organism-based; method in brief: as §1
Bacillus subtilis [10] = experiment: Antibacterial activity against Bacillus subtilis CECT 35 assessed as inhibition of microbial growth at 125 ug/ml incubated for 18 hrs by 2-fold microtiter broth dilution method; assay type: functional, organism-based; method in brief: as §1
Escherichia coli [11] = experiment: Antibacterial activity against Escherichia coli CECT 405 assessed as inhibition of microbial growth at 125 ug/ml incubated for 18 hrs by 2-fold microtiter broth dilution method; assay type: functional, organism-based; method in brief: as §1
Escherichia coli [12] = experiment: Antibacterial activity against Escherichia coli CECT 100 assessed as inhibition of microbial growth at 125 ug/ml incubated for 18 hrs by 2-fold microtiter broth dilution method; assay type: functional, organism-based; method in brief: as §1
Bacillus cereus [13] = experiment: Antibacterial activity against Bacillus cereus CECT 148 assessed as inhibition of microbial growth at 125 ug/ml incubated for 18 hrs by 2-fold microtiter broth dilution method; assay type: functional, organism-based; method in brief: as §1
Staphylococcus aureus [14] = experiment: Antibacterial activity against Staphylococcus aureus CECT 86 assessed as inhibition of microbial growth at 125 ug/ml incubated for 18 hrs by 2-fold microtiter broth dilution method; assay type: functional, organism-based; method in brief: as §1
Enterococcus faecalis [15] = experiment: Antibacterial activity against Enterococcus faecalis CECT 481 assessed as inhibition of microbial growth at 125 ug/ml incubated for 18 hrs by 2-fold microtiter broth dilution method; assay type: functional, organism-based; method in brief: as §1
Salmonella typhi [16] = experiment: Antibacterial activity against Salmonella typhi CECT 409 assessed as inhibition of microbial growth at 125 ug/ml incubated for 18 hrs by 2-fold microtiter broth dilution method; assay type: functional, organism-based; conditions: Salmonella enterica subsp. enterica serovar Typhi; method in brief: as §2

SMILES | MIC (Bacillus subtilis [1]) [µg/mL] | MIC (Enterococcus faecalis [2]) [µg/mL] | MIC (Bacillus cereus [3]) [µg/mL] | MIC (Staphylococcus aureus [4]) [µg/mL] | MIC (Escherichia coli [5]) [µg/mL] | MIC (Salmonella typhi [6]) [µg/mL] | MIC (Escherichia coli [7]) [µg/mL] | MIC [8] [µg/mL] | growth inhibition (GI) [9] | growth inhibition (GI) (Bacillus subtilis [10]) | growth inhibition (GI) (Escherichia coli [11]) | growth inhibition (GI) (Escherichia coli [12]) | growth inhibition (GI) (Bacillus cereus [13]) | growth inhibition (GI) (Staphylococcus aureus [14]) | growth inhibition (GI) (Enterococcus faecalis [15]) | growth inhibition (GI) (Salmonella typhi [16])
O=C1O/C(=C\c2ccc(O)c(Br)c2)C(c2ccc(O)cc2)=C1C(=O)c1ccc(O)c(Br)c1 | > 125 | > 125 | 3.9 | > 125 | > 125 | 125 | 125 | > 125 |  |  |  |  |  |  |  | 
COc1c(Br)cc(C2=C(C(=O)c3cc(Br)c(O)c(Br)c3)C(=O)O/C2=C\c2ccc(O)cc2)cc1Br |  |  |  |  |  |  |  |  | inactive | inactive | inactive | inactive | inactive | inactive | inactive | inactive
O=C1O/C(=C\c2ccc(O)cc2)C(c2ccc(O)cc2)=C1C(=O)c1ccc(O)cc1 | > 125 | 125 | 62.5 | 62.5 | 62.5 | 125 | 62.5 | 125 |  |  |  |  |  |  |  | 
O=C1O/C(=C\c2ccc(O)cc2)C(c2cc(Br)c(O)c(Br)c2)=C1C(=O)c1cc(Br)c(O)c(Br)c1 | 125 | 7.81 | 7.81 | 7.81 | > 125 | 7.81 | 7.81 | 125 |  |  |  |  |  |  |  | 
COc1ccc(C2=C(C(=O)c3ccco3)C(=O)O/C2=C\c2ccc(O)c(Br)c2)cc1Br |  |  |  |  |  |  |  |  | inactive | inactive | inactive | inactive | inactive | inactive | inactive | inactive
COc1ccc(C2=C(C(=O)c3cc(Br)c(O)c(Br)c3)C(=O)O/C2=C\c2cc(Br)c(O)c(Br)c2)cc1 |  |  |  |  |  |  |  |  | inactive | inactive | inactive | inactive | inactive | inactive | inactive | inactive
CN(C)[C@@H]1C(O)=C(C(N)=O)C(=O)[C@@]2(O)C(O)=C3C(=O)c4c(O)cccc4[C@@](C)(O)[C@H]3C[C@@H]12 [TETRACYCLINE] | 0.97 | 0.48 | 3.9 | 0.24 | 3.9 | 7.81 | 7.81 | 3.9 |  |  |  |  |  |  |  | 
COc1ccc(C2=C(C(=O)c3cc(Br)c(O)c(Br)c3)C(=O)O/C2=C\c2ccc(O)c(Br)c2)cc1Br |  |  |  |  |  |  |  |  | inactive | inactive | inactive | inactive | inactive | inactive | inactive | inactive
O=C1O/C(=C\c2cc(Br)c(O)c(Br)c2)C(c2cc(Br)c(O)c(Br)c2)=C1C(=O)c1ccc(O)cc1 | 125 | 3.9 | 3.9 | 3.9 | > 125 | 3.9 | 7.81 | 125 |  |  |  |  |  |  |  | 
O=C1O/C(=C\c2ccc(O)c(Br)c2)C(c2ccc(O)c(Br)c2)=C1C(=O)c1ccc(O)cc1 | 125 | 31.2 | 15.6 | 31.2 | 15.6 | 31.2 | 15.6 | 125 |  |  |  |  |  |  |  | 
O=C1O/C(=C\c2cc(Br)c(O)c(Br)c2)C(c2cc(Br)c(O)c(Br)c2)=C1C(=O)c1ccc(O)c(Br)c1 | 125 | 3.9 | 3.9 | 3.9 | > 125 | 3.9 | 1.95 | 125 |  |  |  |  |  |  |  | 
O=C1O/C(=C\c2cc(Br)c(O)c(Br)c2)C(c2ccc(O)cc2)=C1C(=O)c1cc(Br)c(O)c(Br)c1 | 125 | 15.6 | 15.6 | 15.6 | > 125 | 15.6 | 15.6 | 125 |  |  |  |  |  |  |  | 
O=C1O/C(=C\c2ccc(O)cc2)C(c2ccc(O)cc2)=C1C(=O)c1ccco1 | > 125 | 31.2 | 15.6 | 15.6 | 31.2 | 15.6 | 31.2 | > 125 |  |  |  |  |  |  |  | 
O=C1O/C(=C\c2cc(Br)c(O)c(Br)c2)C(c2cc(Br)c(O)c(Br)c2)=C1C(=O)c1cc(Br)c(O)c(Br)c1 [CADIOLIDE B] | > 125 | 7.81 | 7.81 | 7.81 | > 125 | 15.6 | 7.81 | > 125 |  |  |  |  |  |  |  | 
O=C1O/C(=C\c2ccc(O)c(Br)c2)C(c2ccc(O)c(Br)c2)=C1C(=O)c1cc(Br)c(O)c(Br)c1 [CADIOLIDE C] | 125 | 3.9 | 3.9 | 3.9 | > 125 | 3.9 | 3.9 | 125 |  |  |  |  |  |  |  | 
O=C1O/C(=C\c2cc(Br)c(O)c(Br)c2)C(c2ccc(O)c(Br)c2)=C1C(=O)c1ccc(O)c(Br)c1 | 125 | 1.95 | 1.95 | 3.9 | > 125 | 3.9 | 3.9 | 125 |  |  |  |  |  |  |  | 
O=C1O/C(=C\c2ccc(O)c(Br)c2)C(c2ccc(O)cc2)=C1C(=O)c1ccc(O)cc1 | > 125 | > 125 | 125 | > 125 | > 125 | > 125 | > 125 | > 125 |  |  |  |  |  |  |  | 
